Reference: ChEMBL document CHEMBL4765447, “Design, synthesis and biological evaluation of diamino substituted cyclobut-3-ene-1,2-dione derivatives for the treatment of drug-resistant tuberculosis” (Eur J Med Chem, 2020)
≈ marks a conversion by molar mass, not a printed value.

Assays:
[1] = tested on: Mycobacterium tuberculosis H37Rv; assay: Inhibition of ATP synthase in Mycobacterium tuberculosis H37Rv assessed as reduction in bacterial growth incubated for 7 days by microplate alamar blue assay; settings: time 7.0 day
Procedure, shortened: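 Microplate alamar blue assay. Strains grown to late log phase in 7H9 broth with 0.2% glycerol, 0.05% Tween 80 and 10% ADC, then washed, filtered (8 µm) and frozen. Twofold compound dilutions with 2×10^5 CFU per well at 37 °C. On day 7, Tween 80 and alamar blue added; after 16–24 h, fluorescence read at 530/590 nm. MIC is the lowest concentration giving ≥90% fluorescence reduction versus bacterium-only controls.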

[2] = tested on: Vero; assay: Cytotoxicity against African green monkey Vero cells assessed as reduction in cell viability measured after 48 hrs by MTT assay; assay type: cell-based; settings: Chlorocebus sabaeus
Procedure, shortened: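 Vero cells grown in RPMI1640 with 10% FBS at 37 °C, 5% CO2, seeded at 4×10^5 cells/mL. Threefold dilutions from 64 to 0.26 µg/mL final, incubated 48 h at 37 °C. Monolayers washed with HBSS, then MTT added for 4 h. Absorbance read at 492 nm.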

[3] = Half life in CD-1 mouse hepatocytes at 1 uM measured after 30 mins by LC-MS/MS analysis; assay type: ADME, cell-based, Hepatocyte
Procedure, shortened: (§1)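 Pooled male CD-1 mouse or pooled human hepatocytes, pre-incubated 20 min at 37 °C in CO2. Compound at 1 µM final with 1 million cells/mL. Samples taken at 0 and 30 min, quenched and centrifuged 15 min at 4 °C. Parent compound remaining measured by LC-MS/MS.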

[4] = Half life in human hepatocytes at 1 uM measured after 30 mins by LC-MS/MS analysis; assay type: ADME, cell-based, Hepatocyte; procedure, shortened: as §1
[5] = Intrinsic clearance in CD-1 mouse hepatocytes at 1 uM measured after 30 mins by LC-MS/MS analysis; assay type: ADME, cell-based, Hepatocyte; settings: 0.5 h; procedure, shortened: as §1
[6] = Intrinsic clearance in human hepatocytes at 1 uM measured after 30 mins by LC-MS/MS analysis; assay type: ADME, cell-based, Hepatocyte; settings: 0.5 h; procedure, shortened: as §1
[7] = target: Voltage-gated inwardly rectifying potassium channel KCNH2 (Homo sapiens, UniProt Q12809); assay: Inhibition of human ERG stably expressed in HEK293 cells by whole-cell manual patch clamp method; assay type: cell-based
Sequence of Voltage-gated inwardly rectifying potassium channel KCNH2 (Q12809 whole entry): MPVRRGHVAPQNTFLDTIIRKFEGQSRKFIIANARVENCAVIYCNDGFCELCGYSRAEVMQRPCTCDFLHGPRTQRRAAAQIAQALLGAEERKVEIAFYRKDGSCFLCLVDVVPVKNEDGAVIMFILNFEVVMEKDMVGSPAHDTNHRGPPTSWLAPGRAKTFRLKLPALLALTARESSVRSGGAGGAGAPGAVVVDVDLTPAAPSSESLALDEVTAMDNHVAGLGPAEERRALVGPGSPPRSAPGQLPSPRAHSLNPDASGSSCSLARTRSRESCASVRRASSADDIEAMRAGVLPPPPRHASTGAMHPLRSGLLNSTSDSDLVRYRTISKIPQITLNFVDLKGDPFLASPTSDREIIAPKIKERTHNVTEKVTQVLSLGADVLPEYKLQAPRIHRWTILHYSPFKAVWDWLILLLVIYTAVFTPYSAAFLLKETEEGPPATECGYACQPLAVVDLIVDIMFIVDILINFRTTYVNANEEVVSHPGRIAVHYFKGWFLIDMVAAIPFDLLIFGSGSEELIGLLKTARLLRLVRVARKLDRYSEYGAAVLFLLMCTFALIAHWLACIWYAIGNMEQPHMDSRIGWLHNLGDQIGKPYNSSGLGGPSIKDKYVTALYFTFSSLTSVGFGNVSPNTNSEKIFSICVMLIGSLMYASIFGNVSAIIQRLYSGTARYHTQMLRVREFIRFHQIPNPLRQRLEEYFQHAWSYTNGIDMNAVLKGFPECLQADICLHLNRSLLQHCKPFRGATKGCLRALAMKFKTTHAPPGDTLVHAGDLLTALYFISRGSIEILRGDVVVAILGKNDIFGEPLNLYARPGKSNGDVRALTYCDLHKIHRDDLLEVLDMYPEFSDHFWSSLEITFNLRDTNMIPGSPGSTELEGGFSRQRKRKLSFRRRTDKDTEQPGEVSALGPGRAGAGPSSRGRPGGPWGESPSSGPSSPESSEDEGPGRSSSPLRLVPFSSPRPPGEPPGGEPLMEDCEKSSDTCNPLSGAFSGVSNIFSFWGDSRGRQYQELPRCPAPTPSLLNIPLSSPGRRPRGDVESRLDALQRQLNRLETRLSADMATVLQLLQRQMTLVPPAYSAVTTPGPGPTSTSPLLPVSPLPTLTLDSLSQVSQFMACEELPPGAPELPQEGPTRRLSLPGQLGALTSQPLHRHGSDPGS

[8] = Cmax in Balb/c mouse at 50 mg/kg, po by LC-MS analysis; assay type: ADME, organism-based; design: route oral, dose 50 mg/kg; settings: in vivo
Procedure, shortened: (§2)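 Male Balb/c mice (26–27 g), three per route. Single dose of 50 mg/kg p.o. in 0.5% carboxymethyl cellulose (5 mg/mL), or 5 mg/kg i.v. in 10% DMSO/50% PEG400/40% water (1 mg/mL). Blood taken at 5, 15, 30 min, 1, 2, 4, 7 and 24 h. Plasma extracted with acetonitrile (terfenadine internal standard) and quantified by LC-MS/MS in positive ESI. Non-compartmental analysis. F = dose-corrected AUC p.o./i.v.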

[9] = Tmax in Balb/c mouse at 50 mg/kg, po by LC-MS analysis; assay type: ADME, organism-based; settings: in vivo; procedure, shortened: as §2
[10] = Elimination half life in Balb/c mouse at 50 mg/kg, po by LC-MS analysis; assay type: ADME, organism-based; settings: in vivo, read-out: beta t1/2 (converted); procedure, shortened: as §2
[11] = AUC (0 to t) in Balb/c mouse at 50 mg/kg, po by LC-MS analysis; assay type: ADME, organism-based; design: dose 50 mg/kg; settings: in vivo; procedure, shortened: as §2
[12] = AUC (0 to infinity) in Balb/c mouse at 50 mg/kg, po by LC-MS analysis; assay type: ADME, organism-based; design: route oral, time infinity, dose 50 mg/kg; settings: in vivo; procedure, shortened: as §2
[13] = MRT (0 to infinity) in Balb/c mouse at 50 mg/kg, po by LC-MS analysis; assay type: ADME, organism-based; settings: in vivo; procedure, shortened: as §2
[14] = Oral bioavailability in Balb/c mouse at 50 mg/kg by LC-MS analysis; assay type: ADME, organism-based; settings: in vivo; procedure, shortened: as §2
[15] = Elimination half life in Balb/c mouse at 5 mg/kg, iv by LC-MS analysis; assay type: ADME, organism-based; settings: in vivo, read-out: beta t1/2 (converted); procedure, shortened: as §2
[16] = AUC (0 to t) in Balb/c mouse at 5 mg/kg, iv by LC-MS analysis; assay type: ADME, organism-based; design: dose 5 mg/kg; settings: in vivo; procedure, shortened: as §2
[17] = AUC (0 to infinity) in Balb/c mouse at 5 mg/kg, iv by LC-MS analysis; assay type: ADME, organism-based; design: time infinity, route intravenous, dose 5 mg/kg; settings: in vivo; procedure, shortened: as §2
[18] = MRT (0 to infinity) in Balb/c mouse at 5 mg/kg, iv by LC-MS analysis; assay type: ADME, organism-based; settings: in vivo; procedure, shortened: as §2
[19] = Clearance in Balb/c mouse at 5 mg/kg, iv by LC-MS analysis; assay type: ADME, organism-based; settings: in vivo; procedure, shortened: as §2

Structure (SMILES) | MIC=>90 [1] [µg/mL] | IC50 [2] [µg/mL] | other results
O=c1c(NCc2ccccn2)c(Nc2ccc(N3CCSCC3)cc2)c1=O | 1.54 (≈ 4.06 µM) | > 64 | half-life at 1 µM [3]: 12.6 min; half-life at 1 µM [4]: 12.1 min; intrinsic clearance [5]: 55.1 µL/min; intrinsic clearance [6]: 57.2 µL/min; IC50 [7]: > 30 µM
O=C1NC(=O)C(c2ccc(N3CCOCC3)cc2)=C1NCc1ccncc1 | > 32 | – | –
COc1cccc(Nc2c(NCc3ccccn3)c(=O)c2=O)c1 | 6.02 (≈ 19.5 µM) | – | –
O=C1OCC(NCc2ccccn2)=C1c1ccc(N2CCOCC2)cc1 | > 32 | – | –
NNC(=O)c1ccncc1 | 0.019 (≈ 0.139 µM) | – | –
O=c1c(NCc2ccccn2)c(Nc2ccc(N3CCOCC3)nc2)c1=O | > 32 | – | –
COc1ccccc1Nc1c(NCc2ccccn2)c(=O)c1=O | > 32 | – | –
O=c1c(NCc2ccccn2)c(Nc2ccc(N3CCSCC3)c(C(F)(F)F)c2)c1=O | 9.4 (≈ 21 µM) | – | –
COc1cc(Nc2c(NCc3ccccn3)c(=O)c2=O)ccc1N1CCSCC1 | > 32 | – | –
COc1ccc(Nc2c(NCc3ccccn3)c(=O)c2=O)cc1 | 3.42 (≈ 11 µM) | – | –
O=c1c(NCc2ccccn2)c(Nc2ccc(N3CCOCC3)cc2)c1=O | 3.75 (≈ 10.3 µM) | > 64 | half-life at 1 µM [3]: > 93.2 min; half-life at 1 µM [4]: > 93.2 min; intrinsic clearance [5]: < 7.4 µL/min; intrinsic clearance [6]: < 7.4 µL/min; IC50 [7]: > 30 µM
O=c1c(NCc2ccccn2)c(Nc2ccc(N3CCOCC3)cn2)c1=O | > 32 | – | –
O=c1c(NCc2ccccn2)c(Nc2ccc3ncsc3c2)c1=O | 1.91 (≈ 5.68 µM) | > 64 | –
Cc1ccc(CNc2c(Nc3ccc(N4CCSCC4)cc3)c(=O)c2=O)nc1 | > 32 | – | –
O=c1c(NCc2ccccn2)c(Nc2ccc(C(F)(F)F)cc2)c1=O | 14.9 (≈ 42.9 µM) | – | –
O=c1c(NCc2ccccn2)c(Nc2ccc3c(c2)OCCCO3)c1=O | 2.22 (≈ 6.32 µM) | > 64 | –
O=C1OCC(c2ccc(N3CCOCC3)cc2)=C1NCc1ccccn1 | > 32 | – | –
O=c1c(NCc2ccccn2)c(Nc2ccc3sccc3c2)c1=O | > 32 | – | –
O=c1c(NCc2ccccn2)c(Nc2cccc(N3CCSCC3)c2)c1=O | > 32 | – | –
O=c1c(NCc2ccccn2)c(Nc2ccc3c(c2)CCC3)c1=O | 0.979 (≈ 3.07 µM) | > 64 | half-life at 1 µM [3]: 11.1 min; half-life at 1 µM [4]: 10.3 min; intrinsic clearance [5]: 62.4 µL/min; intrinsic clearance [6]: 67.1 µL/min; IC50 [7]: > 30 µM
CO[C@H]1/C=C/O[C@@]2(C)Oc3c(C)c(O)c4c(O)c(c(/C=N/N5CCN(C)CC5)c(O)c4c3C2=O)NC(=O)/C(C)=C\C=C\[C@H](C)[C@H](O)[C@@H](C)[C@@H](O)[C@@H](C)[C@H](OC(C)=O)[C@@H]1C | 0.015 (≈ 0.0182 µM) | – | –
O=C1CCc2ccc(Nc3c(NCc4ccccn4)c(=O)c3=O)cc21 | 1.83 (≈ 5.5 µM) | > 64 | –
O=C1OCC(c2ccc(N3CCOCC3)cc2)=C1NCc1cccnc1 | > 32 | – | –

Structure (SMILES) | MIC=>90 [1] [µg/mL] | IC50 [2] [µg/mL] | other results
Cc1cc(Nc2c(NCc3ccccn3)c(=O)c2=O)ccc1N1CCSCC1 | 0.496 (≈ 1.26 µM) | > 64 | half-life at 1 µM [3]: 5.4 min; half-life at 1 µM [4]: 9 min; intrinsic clearance [5]: 127.8 µL/min; intrinsic clearance [6]: 77 µL/min; IC50 [7]: > 10 µM
O=c1c(NCc2ccccn2)c(Nc2ccc3c(c2)OCCO3)c1=O | 1.89 (≈ 5.59 µM) | > 64 | –
CN(C)c1ccc(Nc2c(NCc3ccccn3)c(=O)c2=O)cc1 | 2 (≈ 6.19 µM) | – | –
O=C1CCc2cc(Nc3c(NCc4ccccn4)c(=O)c3=O)ccc21 | 3.46 (≈ 10.4 µM) | > 64 | –
O=c1c(NCc2ccccn2)c(Nc2ccc(Cl)cc2)c1=O | 7.7 (≈ 24.5 µM) | – | –
Cc1cccc(CNc2c(Nc3ccc(N4CCSCC4)cc3)c(=O)c2=O)n1 | 3.65 (≈ 9.24 µM) | – | –
O=c1c(NCc2ccccn2)c(Nc2ccc(N3CCCCC3)cc2)c1=O | 3.76 (≈ 10.4 µM) | – | –
N#Cc1cc(Nc2c(NCc3ccccn3)c(=O)c2=O)ccc1N1CCSCC1 | 1.23 (≈ 3.04 µM) | > 64 | –
O=C1OCC(NCc2ccccn2)=C1c1ccc(N2CCSCC2)cc1 | > 32 | – | –
O=c1c(NCc2ccccn2)c(-c2ccc(N3CCOCC3)cc2)c1=O | 0.12 (≈ 0.343 µM) | > 64 | half-life at 1 µM [3]: 17.1 min; half-life at 1 µM [4]: 31.7 min; intrinsic clearance [5]: 40.6 µL/min; intrinsic clearance [6]: 21.9 µL/min; IC50 [7]: > 30 µM
O=c1c(NCc2ccccn2)c(Nc2ccc3c(c2)OCO3)c1=O | 0.452 (≈ 1.4 µM) | > 64 | half-life at 1 µM [3]: 17 min; half-life at 1 µM [4]: > 93.2 min; intrinsic clearance [5]: 40.8 µL/min; intrinsic clearance [6]: < 7.4 µL/min; IC50 [7]: > 30 µM; Cmax [8]: 1330 ng/mL; Tmax [9]: 49.8 min; half-life [10]: 30.6 min; AUC(0-t) [11]: 2200 ng·h/mL; AUC(0-inf) [12]: 2200 ng·h/mL; MRT inf [13]: 81.6 min; bioavailability [14]: 13.1%; half-life [15]: 19.8 min; AUC(0-t) [16]: 1670 ng·h/mL; AUC(0-inf) [17]: 1670 ng·h/mL; MRT inf [18]: 16.8 min; clearance [19]: 51.4 mL/min/kg
O=c1c(NCc2ccccn2)c(Nc2ccc3scnc3c2)c1=O | 0.963 (≈ 2.86 µM) | > 64 | IC50 [7]: > 10 µM
O=C1NC(=O)C(c2ccc(N3CCOCC3)cc2)=C1NCc1ccccn1 | > 32 | – | –
O=C1CCCc2cc(Nc3c(NCc4ccccn4)c(=O)c3=O)ccc21 | 0.739 (≈ 2.13 µM) | > 64 | half-life at 1 µM [3]: 10.3 min; half-life at 1 µM [4]: 41.9 min; intrinsic clearance [5]: 67.2 µL/min; intrinsic clearance [6]: 16.6 µL/min
O=C1OCC(NCc2cccnc2)=C1c1ccc(N2CCOCC2)cc1 | > 32 | – | –
O=c1c(NCc2ccccn2)c(Nc2ccc(N3CCCOCC3)cc2)c1=O | 6.65 (≈ 17.6 µM) | – | –
Cc1cc(Nc2c(NCc3ccccn3)c(=O)c2=O)ccc1N1CCOCC1 | 2.45 (≈ 6.48 µM) | > 64 | –
O=c1c(NCc2ccccn2)c(Nc2ccc3[nH]ccc3c2)c1=O | > 32 | – | –
O=c1c(NCc2cccnc2)c(Nc2ccc(N3CCSCC3)cc2)c1=O | > 32 | – | –
O=C1COCCN1c1ccc(Nc2c(NCc3ccccn3)c(=O)c2=O)cc1 | 7.75 (≈ 20.5 µM) | – | –
O=C1NC(=O)C(c2ccc(N3CCOCC3)cc2)=C1NCc1cccnc1 | > 32 | – | –
O=c1c(NCc2ccccn2)c(Nc2ccc(N3CC[S+]([O-])CC3)cc2)c1=O | 15.8 (≈ 39.9 µM) | – | –
